Measurements published in publication PMC9037209 (Journal of Enzyme Inhibition and Medicinal Chemistry, 2022).
Values after ≈ are worked out from the molar mass of the structure shown. Values joined by “and” are separate entries in the source; they are usually repeats but may differ in a detail not shown here. Equal values may be shown once. “Also recorded” adds a separate entry of the source. Read-outs that look alike come from different tables or passages of the source. Marks after values point to notes of the source that are not given here.

Assays:
[1] = target: PNP from Helicobacter pylori strain 26695 (HpPNP) (Helicobacter pylori, UniProt P56463); assay: Inhibition of H. pylori PNP, direct spectrophotometric phosphorolysis assay; assay type: biochemical; details: m7Guo variable substrate, 50 mM phosphate; for inhibition model describing the data: model chosen by F test / AIC; for alpha = Kiu/Kic: mixed inhibition model, 25 °C, pH 7.0
PNP from Helicobacter pylori strain 26695 (HpPNP), sequence (P56463 whole entry): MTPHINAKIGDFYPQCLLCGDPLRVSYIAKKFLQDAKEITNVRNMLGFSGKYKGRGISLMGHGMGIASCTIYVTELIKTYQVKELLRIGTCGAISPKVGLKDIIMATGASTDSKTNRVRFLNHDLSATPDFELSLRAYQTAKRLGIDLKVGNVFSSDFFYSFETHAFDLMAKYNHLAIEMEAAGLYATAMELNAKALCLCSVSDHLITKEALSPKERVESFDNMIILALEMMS

[2] = Solubility: concentration of dissolved inhibitor in filtered supernatants; assay type: physicochemical; details: for solubility: water, kinetic from dmso stock; for maximal tested concentration of the fully dissolved compound: in the cell culture experiment, filtered supernatant
Outline: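 DMSO stocks (10 mM) diluted with water to the planned concentrations. Precipitate removed with sterile 0.22 µm syringe filters. Dissolved concentration in the filtrate measured by UV absorbance: ε261 10,900 M−1 cm−1 for the 6-benzyloxy analogue, ε299 18,000 M−1 cm−1 for 6-benzylthio analogues.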

[3] = system: H. pylori strain 26695; assay: Minimal inhibitory concentration; assay type: cell-based, Helicobacter pylori
Outline: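 Strain ATCC 26695 revived from glycerol stock on BHI agar with 10% FBS and 1% selective supplement. Twofold compound dilutions (DMSO or water stocks) mixed 1:1 with inoculated double-strength BHI (20% FBS, 2% supplement; ~0.05 OD600, 4×10^4 CFU/mL final). Shaken at 120 rpm, 37 °C, microaerophilic; OD600 read at 0, 4, 8 and 24 h. Viability checked with Christensen's urea broth (4 h, aerobic, 37 °C). MIC taken at ≥90% inhibition; triplicates, kanamycin and DMSO controls.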

[4] = system: H. pylori strain 26695; details: cited from earlier work
[5] = system: H. pylori 26695 strain; assay: Checkerboard assay of 6BnS-2Cl-Pu with metronidazole; assay type: cell-based, Helicobacter pylori; details: single agent, concentration giving about 90% inhibition or more
Outline: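 Sub-MIC checkerboard against strain 26695 with metronidazole (range chosen from the EUCAST MIC). Test-compound gradient 3.0–10.0. Single agents added at 2× and combinations at 4× each, with inoculated double-strength BHI (~0.05 OD600, 4×10^4 CFU/mL final). Shaken at 120 rpm, 37 °C, microaerophilic. […] FICI = MICA/MICa + MICB/MICb.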

[6] = target: H. pylori PNP; details: read-out: inhibition constant; competitive vs. nucleoside substrate; cited from earlier work
[7] = Helicobacter pylori, 26695, 24 h

| SMILES | inhibition model describing the data [1] | alpha = Kiu/Kic [1] | solubility [2] | MIC [3, 7] | further results |
| --- | --- | --- | --- | --- | --- |
| Cc1ncc([N+](=O)[O-])n1CCO [metronidazole] | – | – | – | – | MIC ([4]; EUCAST): 8^f µg mL^−1; MIC ([4]; converted from EUCAST value): 47 µM (≈ 8.04 µg/mL); MIC taken for FICI calculation [5]: 2 µg/mL |
| NC[C@H]1O[C@H](O[C@H]2[C@H](O)[C@@H](O[C@H]3O[C@H](CO)[C@@H](O)[C@H](N)[C@H]3O)[C@H](N)C[C@@H]2N)[C@H](O)[C@@H](O)[C@@H]1O [kanamycin, Kanamycin] | – | – | – | – | MIC [4]: 0.5–64^f µg mL^−1; MIC ([4]; converted from literature value): 1.1 to 132 µM; % of H. pylori cell culture inhibition ([3]; 25 µg/mL (52 µM), positive control, not the maximal solubility): 92–96% |
| Nc1ncnc2c([C@@H]3O[C@H](CO)[C@@H](O)[C@H]3O)[nH]nc12 [Formycin A] | – | – | – | – | Ki [6]: 14 ± 1.7 µM |

Further lines, with some results ahead:

| inhibition model describing the data [1] | alpha = Kiu/Kic [1] | solubility [2] | MIC [3, 7] | SMILES | further results |
| --- | --- | --- | --- | --- | --- |
| non-competitive | 1.17 ± 0.44 | 236 µg/mL and 1250 µM | 2500 µM (≈ 473 µg/mL) | Clc1nc(Cl)c2[nH]cnc2n1 [2,6-diCl-Pu, 2,6-dichloropurine] | solubility in water ([2]; 10 mM stock in milli-Q water and 2-fold dilutions, no precipitate): good solubility in water; also recorded: well soluble in water; MIC ([3]; Helicobacter pylori, 26695): 2500 µM (≈ 473 µg/mL) |
| non-competitive | 1.07 ± 0.27 | 21 µg/mL and 85 µM | 48 µg/mL and 200 µM | c1ccc(CSc2ncnc3nc[nH]c23)cc1 [6BnS-Pu, 6-benzylthiopurine] | H. pylori 26695 strain growth inhibition ([3]; prepared as 200 µM but partially precipitated): completely inhibited |
| probably a mixed type | 0.16 ± 0.15 | 11.1 µg/mL and 40 µM | 69 µg/mL and 250 µM | Clc1nc(SCc2ccccc2)c2[nH]cnc2n1 [6BnS-2Cl-Pu, 6-benzylthio-2-chloropurine] | maximal tested concentration of the fully dissolved compound [2]: 0.040 mM; H. pylori 26695 cell culture growth inhibition ([3]; solution prepared as 0.25 mM but partially precipitated): full inhibition; also recorded: Complete growth inhibition |
| mixed inhibition model | 0.25 ± 0.12 | 25 µg/mL and 95 µM | – | Clc1nc(OCc2ccccc2)c2[nH]cnc2n1 [6BnO-2Cl-Pu, 6-benzyloxy-2-chloropurine] | maximal tested concentration of the fully dissolved compound [2]: 0.095 mM |
